Compound activity from PubChem BioAssay.
UPR XBP1 act: adaptive UPR (XBP1) activation | CHO-XBP1 luciferase reporter, IRE1-XBP1 UPR activation, luminescence; percent of tunicamycin response, DMSO as zero | activation, % at 20 µM | 330,000 compounds, 0.33% hits | AID 463104;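 active means versus positive control, 20 µM dose yields 30% or more activation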;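 further: 100% = tunicamycin at 10 µg/mL and 0% = DMSO only wells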
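Material: CHO-XBP1 cells stably carrying IRE1-XBP1-driven luciferase reporter / Amount: 1000 cells per well / Compound: 20 µM, 1% DMSO / Times: 6 h treatment, 37 °C / Detection: luciferase luminescence / Measure: % activation of reporter signal versus tunicamycin and DMSO controls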
T cruzi repl: blocks replication of Trypanosoma cruzi. T. cruzi beta-gal in NIH3T3, luminescence, 90 h. inhibition, % (concentration not given with the values). 300,000 compounds, 1.4% hits;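 active means mean inhibition across valid replicates above about 55%, limit read from the data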;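 further: signal also drops with host cell toxicity which is not excluded here; 0% = plate median of DMSO wells and 100% = zero luminescence signal; higher percent means less beta-gal luminescence so fewer parasites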
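Incubation – ≥90 h infection period, 3 h prior cell attachment · System – NIH/3T3 fibroblasts plus reporter T. cruzi · Doses – compound pinned at 50 nL/well, DMSO · Read-out basis – percent inhibition of parasite-derived β-gal signal · Signal – luminescent β-galactosidase signal after 60 min lysis · Also added – 5000 T. cruzi trypomastigotes/well · Medium – Low-serum DMEM with 2% FBS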
L major viab: reduces viability of Leishmania major promastigotes. resazurin fluorescence viability. inhibition, % at 10 µM. 200,000 compounds, 9% hits; in the data active means inhibition above about 50%;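 further: promastigotes grown with compound for 44 hours at 28 °C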
UPR CHOP act: apoptotic UPR (CHOP) activation; CHO-CHOP luciferase reporter, luminescence; percent of tunicamycin response over DMSO baseline; activation, % at 10 µM; 330,000 compounds, 0.34% hits; AID 449763;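 active means at 10 µM dose, activation of 40% or more, normalized to positive control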;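 further: 100% = tunicamycin at 10 µg/mL and 0% = DMSO alone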
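Test system: CHO CHOP reporter cells. Input: 500 CHO-CHOP cells per well. Medium: F12 with 10% FBS. Technique: luciferase luminescence. Measure: percent activation relative to tunicamycin control. Dosing: 10 µM compound, 0.5% DMSO. Timing: 16-18 h cell attachment, then 6 h compound exposure, 37 °C.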
CHOP inhibitor: inhibitors of CHOP induction in ER stress response; CHO-K1 CHOP-promoter luciferase, tunicamycin-induced, 15-18 h; inhibition, % at 10 µM; 220,000 compounds, 3.8% hits;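 active means compounds that reduced the stress-induced luciferase reporter signal by more than about 70% of percent inhibition, limit read from the data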;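 further: 0% = tunicamycin plus vehicle and 100% = wells without tunicamycin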
Dynein transport: blocks dynein driven cargo transport along microtubules. 3617.4 mouse cells, GR-EGFP nuclear translocation imaging; test concentration mostly 20 µM; stimulated with dexamethasone, 1 µM; hits give low values. z-score, hits read low. 220,000 compounds, 0.47% hits;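 active means plate z-score of nuclear minus cytoplasmic receptor signal below a set negative limit, without overly bright fluorescence or cell loss, cut at about -3.5 in these data, passing the limit was not always enough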;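 further: z-score of nuclear minus cytoplasmic ring GR-EGFP intensity difference per well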
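medium = tetracycline-free induction medium containing charcoal-stripped FBS | probe or stimulus = dexamethasone, 1.0 µM final | timing = 48 h induction, then 1 h compound, then 30 min agonist, 37 °C | detection = automated 10x imaging of fixed Hoechst-stained cells | read-out basis = nuclear versus cytoplasmic GR-EGFP signal, averaged per well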
* marks the source's active call; other numbers are inactive results; . = not tested or not shown. The entries come from a sample that favours hits as a whole.

SMILES | UPR XBP1 act | T cruzi repl | L major viab | UPR CHOP act | CHOP inhibitor | Dynein transport
Cc1cccc(C)c1NC(=O)CNC(=O)c1ccc(NS(=O)(=O)c2ccc3[nH]c(=O)[nH]c3c2)cc1 | -0.8 | 19.5 | . | 1.4 | . | .
Cc1nc2ccccc2n1CCc1nc2c3ccccc3nc(SCC#N)n2n1 | 19.9 | -1.7 | -5.7 | 0.2 | -26.4 | -1.6
Clc1ccc(CNc2ccc(CNc3ncn[nH]3)cc2)cc1 | 1.8 | 3.7 | 5.7 | 1.4 | -24.4 | 0.239
Cc1ccc(CNC(=O)CCS(=O)(=O)c2ccc3c(c2)CC(C)N3C(=O)C2CC2)cc1 (stereo not drawn) | -2.0 | -12.5 | . | 0.6 | . | .
CCC(=O)OCCNc1cc(Sc2nc3ccccc3s2)c2nonc2c1[N+](=O)[O-] | -7.4 | 45.7 | 44.1 | -9.2 | 112.5* | -1.96
COc1ccccc1C(=O)O/N=C(\N)c1ccccc1Cl | -0.2 | 1.5 | 91.5* | 2.3 | 23.5 | -0.582
CCCc1c(C(=O)N/N=C/c2ccco2)nnn1-c1nonc1N | -0.6 | 7.6 | . | 1.1 | . | .
OCC1(Cc2ccccc2)CCCN(C2CCCC2)C1 (stereo not drawn) | -7.7 | 2.5 | 61.1* | 1.3 | 21.0 | -0.244
CN(Cc1ccccc1)c1nc(-c2cccc([N+](=O)[O-])c2)nc2ccccc12 | -2.3 | 26.9 | 91.8* | 0.2 | 29.0 | -0.301
O=C(Cn1c(=O)oc2cc(S(=O)(=O)N3CCCC3)ccc21)N1CCCC1 | -2.6 | -2.0 | -6.7 | 0.3 | 44.8 | -0.452
COCCCNCCOc1ccc(C)cc1[N+](=O)[O-] | 1.8 | 13.0 | 89.5* | 1.1 | 2.0 | -0.436
CCOc1ccc2nc(SCC(=O)c3ccccc3)sc2c1 | 4.8 | -8.8 | -2.9 | 1.8 | 93.5* | -0.548
Cc1nn(C)cc1S(=O)(=O)Nc1cccc(Cl)c1 | 0.3 | 2.4 | . | -0.6 | . | .
C=CCn1c(SCC(=O)c2[nH]c(C)c(C(=O)OCC)c2C)nc2scc(-c3ccccc3)c2c1=O | 16.6 | 25.1 | -2.6 | 15.7 | 87.9* | -0.443
CCOc1cc(/C=N/O)ccc1OS(=O)(=O)c1ccc(C)cc1 | 2.7 | -5.6 | 10.1 | -0.5 | 55.2 | 0.126
CNc1ccc([N+](=O)[O-])cc1-c1nc2ccccc2[nH]c1=O | -0.6 | 1.9 | . | -0.9 | -27.4 | -0.773
O=S(=O)(Nc1nc2ccccc2[nH]1)c1ccc(Cl)cc1 | 0.6 | 9.1 | 57.2* | -0.1 | 16.9 | 0.2
CC(C)(C)NCC(O)COc1nsnc1N1CCOCC1 (stereo not drawn) | . | . | . | . | -5.9 | .
Oc1ccccc1Cn1c(-c2ccccc2O)nc2ccccc21 | 0.5 | 14.7 | 10.7 | -1.6 | 15.7 | -0.0553
CC[C@]1(C(=O)OC)[C@H]2C(=O)N(Cc3ccccc3)C(=O)[C@H]2[C@H]2CN=C(SC)N21 | 1.9 | . | . | 1.2 | . | .
COc1cc(OC)c(NS(=O)(=O)c2cc3[nH]c(=O)c(=O)[nH]c3cc2C)cc1Cl | -1.3 | -1.0 | . | -0.3 | . | .
CCOC(=O)N1CCN(C(=O)c2ccc(C)c(S(=O)(=O)Nc3cccc(C)c3C)c2)CC1 | -4.9 | 4.7 | 98.2* | 0.9 | 7.3 | -0.0202
CCCCNc1ccc(C(=O)O)cc1 | -2.0 | -7.2 | . | -1.3 | 3.7 | -0.624
CCOC(=O)CCSc1nc(-c2ccc3c(c2)OCO3)cc(C(F)(F)F)c1C#N | 1.7 | -12.4 | -1.2 | 0.4 | -50.6 | -1.31
CC(C)C(c1nnnn1Cc1ccc(F)cc1)N1CCN(Cc2ccc3c(c2)OCO3)CC1 (stereo not drawn) | -5.5 | 29.3 | 67.8* | -0.9 | 23.2 | -0.79
O=[N+]([O-])c1ccc(CN2CCCCCC2)cc1 | -3.2 | -9.1 | . | 0.1 | . | .
CC(=O)N=c1sc2c3ccccc3ccc2n1C | 3.0 | 65.9* | 63.4* | -1.2 | 4.2 | -0.277
COc1cc(/C=C(\C#N)c2nc3ccccc3[nH]2)c([N+](=O)[O-])cc1OCc1ccccc1 | 6.0 | 47.3 | 90.3* | 3.1 | 39.9 | -0.709
COc1cccc(/C=N/NC(=O)CN(C)S(=O)(=O)c2ccccc2)c1OC | -1.8 | . | . | 0.8 | . | .
